A selection: hits, their analogues and other compounds. The true share with any hit is near 1.4%.
MT1-MMP act inh = blockers of MT1-MMP proenzyme processing, primary screen, HT1080 RFP-PRO-GFP cells, GFP/RFP fluorescence; GFP/RFP ratio change, % at 20 µM; AID 651647, 2012; Matrix metalloproteinase-14 (Homo sapiens), P50281; 360,000 tested, 0.061% active; GFP/RFP ratio fluorescence, overnight; percent of plate control window, DMSO zero;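 active = GFP/RFP ratio change of at least 30% with cell ATP level not reduced by more than half and red fluorescence within 50% of control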
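Assay system: HT1080 cells carrying an RFP-PRO-GFP reporter | Dosing: Single dose of 20 µM compound, 1% DMSO final | Incubation: Cells overnight before dosing, compound overnight, 37 °C, 5% CO2 | Evaluation: GFP/RFP fluorescence ratio | Control set: DMSO and RFP-L50D-GFP cell wells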
DAGLB inhibitor = DAGLB lipase inhibitors, primary screen, biochemical, fluorescence, HTS; HEK293T DAGLB membrane lysate, EnzChek fluorogenic substrate; inhibition, % at 5.17 µM; 340,000 tested, 0.059% active; Diacylglycerol lipase-beta (Homo sapiens), Q8NCG7; in the data active = inhibition above about 34%;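 note: 0% = enzyme with vehicle and 100% = wells lacking enzyme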
Tn6 DDE FP = inhibitors of Tn6 peptide binding to fibrin DD(E), primary screen, biochemical, fluorescence polarization, human fibrin, Tn6 probe. Fibrinogen beta chain (Homo sapiens), P02675. Fibrin DD(E) TRITC-Tn6 fluorescence polarization displacement. inhibition, % at 8.3 µM. 370,000 tested, 0.21% active;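 active = inhibition above a per-campaign cutoff: mean of compounds within control limits plus 3 SD, cut at about 15% in these data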;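 note: 0% = median of all compound wells on the plate and 100% = blocking peptide control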
Target sequence (P02675 whole entry, looked up): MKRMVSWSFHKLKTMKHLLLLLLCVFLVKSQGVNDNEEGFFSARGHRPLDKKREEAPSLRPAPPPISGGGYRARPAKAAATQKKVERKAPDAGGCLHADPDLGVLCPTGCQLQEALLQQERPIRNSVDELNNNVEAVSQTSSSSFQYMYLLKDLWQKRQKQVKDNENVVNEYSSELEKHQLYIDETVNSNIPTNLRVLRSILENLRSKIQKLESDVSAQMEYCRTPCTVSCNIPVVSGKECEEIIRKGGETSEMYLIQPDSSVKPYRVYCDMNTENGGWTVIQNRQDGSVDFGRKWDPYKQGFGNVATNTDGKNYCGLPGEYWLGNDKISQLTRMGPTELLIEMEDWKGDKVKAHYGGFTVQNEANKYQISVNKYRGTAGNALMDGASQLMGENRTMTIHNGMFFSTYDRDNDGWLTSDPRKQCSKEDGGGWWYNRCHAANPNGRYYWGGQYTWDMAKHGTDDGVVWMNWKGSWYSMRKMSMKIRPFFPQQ
Cardio protect = cardioprotection against H2O2-induced cell death, primary screen, uHTS, H9c2 cells, ATPLite luminescence; H9c2 cardiomyocytes, H2O2 injury protection, 2 h; 360,000 tested, 0.63% active; protection from H2O2 cell death, % at 20 µM;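 active = compounds giving at least 50% protection of heart cells from peroxide-induced death in the single-dose screen, raw or plate-pattern-corrected value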;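 note: 0% = DMSO wells with peroxide and 100% = DMSO wells without peroxide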
TAG inh = inhibitors of triacylglycerol accumulation, primary screen, cell-based, uHTS, fluorescence, H9c2. inhibition, % at 12.5 µM. H9c2 cells, Nile Red lipid (TAG) fluorescence; cells loaded with 200 µM oleic acid. 230,000 tested, 0.66% active;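 active = pattern-corrected inhibition of lipid staining of at least 50% with the nuclear-stain viability signal not falling by more than 50%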;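 note: 0% = DMSO wells and 100% = triacsin C control wells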
Tn7 DDE FP = inhibitors of Tn7 peptide binding to fibrin DD(E), primary screen, biochemical, fluorescence polarization, human fibrin, Tn7 probe; FP displacement of FITC-Tn7 peptide from fibrin DD(E); 0% = median of compound wells per plate; inhibition, % at 8.3 µM; 370,000 tested, 0.13% active;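 active = inhibition above the mean of compounds falling within the control limits plus 3 SD of them, cut at about 14% in these data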;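 note: 0% = plate median of compound wells and 100% = 10 µM Aha-Tn7 peptide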
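Assay system: human fibrin DD(E). Input: DD(E) 2 µM final. Medium: Tris buffer with calcium and detergent, pH 7.8. Compound dosing: single point at 8.3 µM. Timing: 10 min plus 3 h, room temperature. Technique: fluorescence polarization of the labelled Tn7 tracer. Read-out: percent inhibition. Replicates: singlicate testing.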
DDE Tn6 FP ctr = counter-screen hit for Tn6 peptide-fibrin DD(E) binding disruption; shares compounds with Tn6 DDE FP; TRITC-Tn6 fluorescence polarization displacement; 0% = median of compound wells, not DMSO; inhibition, % at 8.3 µM; 680 tested, 2% active; AID 720621;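 active = inhibition above the mean of test compounds lying between the control limits plus 3 SD of those, cut at about 14% in these data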;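 note: 0% = median of compound wells and 100% = wells with Aha-Tn7 blocking peptide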
Tn6 DDE conf = inhibitors of Tn6 peptide binding to fibrin DD(E), confirmation, biochemical, fluorescence polarization, human fibrin, Tn6 probe; shares compounds with Tn6 DDE FP; FP displacement of TRITC-Tn6 peptide from DD(E); 0% = per-plate median of test wells; inhibition, % at 8.3 µM; 680 tested, 10% active; AID 720631, 2013;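 active = inhibition above the mean of compounds lying within the control limits plus 3 SD, cut at about 16% in these data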;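 note: 100% = high control wells holding a competing inhibitor peptide at 10 µM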
The depositor's hits bear a star; x = no result given.

SMILES	MT1-MMP act inh	DAGLB inhibitor	Tn6 DDE FP	Cardio protect	TAG inh	Tn7 DDE FP	DDE Tn6 FP ctr	Tn6 DDE conf
Cc1[nH]cnc1/C=N\NC(=O)c1cccc(S(=O)(=O)N(C)C)c1	x	x	-4	x	x	-3	x	x
O=S(=O)(Nc1ccc(Cl)cc1NS(=O)(=O)c1ccccc1)c1ccccc1	-4	29	19*	-16	1	9	4	1
Cc1cc2ccccc2n1CCNC(=O)c1ccccc1	61	0	15	13	-4	0	x	x
CCCC(=Nc1ccc(N)cc1)C1=C(O)C(C(=O)OC)C(C)(C)CC1=O (centres undefined)	25	8	126*	-7	x	4	5	17*
C=CCN1C(=O)[C@@H](CC(=O)NCCCC)[C@]2(C(=O)OCC)CCCCC/C=C/12	x	x	-7	x	x	-1	x	x
Cc1cc2cc(CNC(=O)CC(C)C)ccc2n1C	23	-1	16*	2	x	-2	-2	-13
COc1cc(/C=C/C(=O)N2CCCN(C(=O)/C=C/c3cc(OC)c(OC)c(OC)c3)CC2)cc(OC)c1OC	5	2	-1	-5	x	-8	x	x
COC(=O)[C@]12C[C@H](CC(=O)NCc3cccc(C(F)(F)F)c3)C(=O)N(Cc3cccc4ccccc34)C1=C[C@H](C(C)C)O[C@@H]2C1CC1	x	x	10	x	x	-3	x	x
COc1ccc(NS(=O)(=O)c2ccc3nc(COc4ccc5ccccc5c4)[nH]c3c2)cc1	2	1	54*	-17	x	4	-1	-10
CCCCCCCCCCCCCCCC[n+]1ccc(C(N)=O)cc1	1	4	-5	-11	x	-5	x	x
COc1cc(OC)cc(-c2c(-c3ccc(F)cc3)c3cc(-c4ccc5c(c4)OCCO5)ccc3n2C)c1	-2	-9	53*	-4	-39	-1	-8	-6
CC1(C)CC(=O)C2=C(C1)NC(Nc1nc3ccccc3o1)=NC21CCCCC1	-41	0	-7	-2	x	0	x	x
COc1ccc(CN2C(=O)N3Cc4ccccc4C3CS2(=O)=O)cc1 (centres undefined)	x	x	0	x	x	-1	x	x
Cc1cc(C)n2c(Nc3c(C)cccc3C)c(-c3ccccn3)nc2n1	-8	x	16*	x	x	6	4	2
O=C(NCCc1c[nH]c2ccccc12)OCc1cn(Cc2ccccc2F)nn1	x	x	-2	x	x	4	x	x
COc1ccc(-c2nnc3c4ccccc4c(C)nn23)cc1S(=O)(=O)N1CCN(CCO)CC1	-7	0	23*	16	-1	-3	3	0
CCN(CC)S(=O)(=O)c1ccc(C(=O)NCc2ccc3c(c2)cc(C)n3C)cc1	35	1	80*	-3	-6	4	7	-4
CC1=[N+](C)c2ccc3ccccc3c2C1(C)C	83	4	55*	-35	10	-2	-1	8
COC(=O)[C@]12C[C@H](CC(=O)N3CCCC3)C(=O)N(Cc3ccc(Cl)cc3Cl)C1=C[C@H](C1CCCC1)O[C@@H]2C	x	x	-10	x	x	7	x	x
CCCCC(=O)NC(c1ccc(Cl)cc1Cl)c1ccc2cccnc2c1O (centres undefined)	0	-13	0	46	x	-7	x	x
O=S(=O)(O)c1cccc2c(N=Nc3ccc(O)c4ncccc34)cccc12	23	26	x	-11	x	x	x	x
Cc1ccccc1CN1CCCCC(NC(=O)Nc2cccc([N+](=O)[O-])c2)C1=O (centres undefined)	x	x	-3	x	x	5	x	x
Cc1ccc(NC(=O)COC(=O)c2ccc(NC(=O)CC#N)cc2)cc1S(=O)(=O)N1CCOCC1	-2	-1	20*	2	-3	2	-2	-7
CC(=O)Nc1cc2c(cc1[N+](=O)[O-])-c1ccccc1C2=NO	-2	-1	4	0	-29	6	x	x
CC1CCc2nn(CC(=O)Nc3c(F)cc(F)cc3Br)cc2C1 (centres undefined)	2	-3	7	-8	-5	1	x	x
SMILES	MT1-MMP act inh	DAGLB inhibitor	Tn6 DDE FP	Cardio protect	TAG inh	Tn7 DDE FP	DDE Tn6 FP ctr	Tn6 DDE conf
CC(=O)NC(Cc1ccccc1)C(=O)N1CCN(C(=O)c2cccs2)CC1 (centres undefined)	2	2	17*	2	x	1	-9	-8
CCCCCCSc1cccc(-c2nc3ccc(C)cn3c2NCc2ccccc2)c1	1	-15	16*	-20	-24	4	10	6
Cc1cc2cc(CNS(=O)(=O)c3ccccc3)ccc2n1C	32	14	60*	33	2	8	2	5
Cn1c(=O)cc2c3c(c(N4CCCCC4)ccc31)C(=O)c1ccccc1-2	26	x	59*	36	19	5	2	23*
C[C@H]1[C@@H](NC(=O)c2ccc(Cl)c(C(F)(F)F)c2)CC[C@@]23CCCN2C(=O)CCC[C@@H]13	x	x	4	x	x	0	x	x
CC12CCC(C(=O)NCC3CCCO3)(OC1=O)C2(C)C (centres undefined)	3	-2	16*	2	6	2	4	3
COc1ccccc1NS(=O)(=O)c1cccc(C(=O)N2CCN(C(=O)c3ccco3)CC2)c1	-3	-1	16*	4	-3	5	0	1
Cc1ccc(C)c(-n2nnnc2SCC(=O)NNC(=O)c2ccco2)c1	0	2	20*	1	-3	5	-3	-5
O=C(CCc1ccccc1)N[C@H]1[C@H](OC(=O)c2cccnc2)CCC[C@@]12C(=O)N(Cc1ccccc1)c1ccccc12	x	x	-3	x	x	-8	x	x
Cc1c(Cl)cn2c(=O)cc(CN3CCN(c4ccccc4)CC3)nc2c1Cl	-7	2	15*	-3	16	6	6	2
Cc1cccnc1C(NC(=O)C1CCN(CCOc2ccc(Cl)cc2Cl)CC1)c1ccc(Cl)cc1 (centres undefined)	-10	x	16*	-11	-7	-1	7	0

Screening results deposited in PubChem BioAssay by several laboratories.
